Reference: ChEMBL document CHEMBL1221219, “Selective blockade of 2-arachidonoylglycerol hydrolysis produces cannabinoid behavioral effects” (Nat Chem Biol, 2009)
Activity calls are given as the source filed them. The calls are words filed in the database; no cut-off is given here.

Experiments:
[1] = biological target: T1, Diacylglycerol lipase-alpha (Homo sapiens) (UniProt Q9Y4D2); assay: Inhibition of recombinant DAGLalpha expressed in HEK293 cells assessed as hydrolysis of 1-stearoyl-2-arachidonoyl-glycerol to 2-AG at 25 uM after 30 mins by LC-MS method; assay type: cell-based
T1 sequence (whole entry): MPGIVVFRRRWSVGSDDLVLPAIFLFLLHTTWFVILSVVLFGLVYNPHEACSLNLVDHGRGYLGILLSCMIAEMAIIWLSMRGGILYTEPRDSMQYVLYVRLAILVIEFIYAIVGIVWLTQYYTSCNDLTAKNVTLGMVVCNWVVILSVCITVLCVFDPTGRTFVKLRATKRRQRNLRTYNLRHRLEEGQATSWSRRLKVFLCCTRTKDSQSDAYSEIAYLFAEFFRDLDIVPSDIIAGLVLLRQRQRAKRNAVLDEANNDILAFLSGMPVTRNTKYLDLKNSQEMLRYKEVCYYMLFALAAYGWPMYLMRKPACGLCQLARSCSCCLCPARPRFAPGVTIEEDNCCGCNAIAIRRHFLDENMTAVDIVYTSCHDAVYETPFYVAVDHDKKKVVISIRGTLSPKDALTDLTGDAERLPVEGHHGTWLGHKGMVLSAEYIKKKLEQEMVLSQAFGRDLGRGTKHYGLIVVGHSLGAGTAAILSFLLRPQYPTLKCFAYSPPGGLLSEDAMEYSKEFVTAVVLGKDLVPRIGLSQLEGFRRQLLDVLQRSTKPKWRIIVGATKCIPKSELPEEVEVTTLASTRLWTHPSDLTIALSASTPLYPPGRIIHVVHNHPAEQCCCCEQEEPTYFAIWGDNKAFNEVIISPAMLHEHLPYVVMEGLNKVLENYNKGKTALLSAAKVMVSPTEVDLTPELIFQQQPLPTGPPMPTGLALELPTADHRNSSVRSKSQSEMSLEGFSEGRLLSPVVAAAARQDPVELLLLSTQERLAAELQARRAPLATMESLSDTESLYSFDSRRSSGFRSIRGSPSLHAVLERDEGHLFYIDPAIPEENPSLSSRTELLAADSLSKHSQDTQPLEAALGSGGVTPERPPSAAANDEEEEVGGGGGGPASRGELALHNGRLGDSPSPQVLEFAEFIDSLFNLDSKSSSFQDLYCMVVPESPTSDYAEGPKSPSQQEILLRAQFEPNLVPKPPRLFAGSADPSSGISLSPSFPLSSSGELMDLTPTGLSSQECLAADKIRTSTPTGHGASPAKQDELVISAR

Mus musculus [2] = assay: Inhibition of FAAH in C57B1/6J mouse brain membrane at 16 mg/kg, ip after 0.5-24 hrs by competitive activity-based protein profiling method; assay type: functional; details: route intraperitoneal
Method in brief: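 Male C57Bl/6J mice (6-8 weeks, 20-26 g) given inhibitor i.p. in 4:1 v/v PEG300:Tween80 at 4 ul g^-1 (4-40 mg kg^-1); vehicle controls. Brain membrane proteomes (1 mg ml^-1 in PBS) labelled with FP-rhodamine (2 μM) for 30 min at room temperature. Readout by SDS-PAGE and in-gel fluorescence scanning, compared with vehicle.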

Mus musculus [3] = assay: Inhibition of CES31 in C57B1/6J mouse brain membrane at 16 mg/kg, ip after 4 hrs by competitive activity-based protein profiling-MudPIT method; assay type: functional, organism-based; parameters: dose 16 mg/kg
Method in brief: (§1)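 Mice were dosed 16 mg kg^-1 i.p. or vehicle and killed at 4 h. Brain membrane proteomes were labelled with FP-biotin, avidin-enriched, trypsin-digested on bead, analysed by multidimensional LC-MS and identified by SEQUEST.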

Mus musculus [4] = assay: Inhibition of FAS in C57B1/6J mouse brain membrane at 16 mg/kg, ip after 4 hrs by competitive activity-based protein profiling-MudPIT method; assay type: functional, organism-based; parameters: dose 16 mg/kg
Method in brief: (§2)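 After i.p. dosing in 4:1 PEG300:Tween80, male C57Bl/6J mice were killed at 4 h. Brain membrane proteomes from treated and vehicle mice were labelled with FP-biotin. Labelled proteins were enriched on avidin, digested on-bead with trypsin and analysed by multidimensional LC-MS. Proteins were identified by SEQUEST, and dosed samples were compared with vehicle.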

Mus musculus [5] = assay: Inhibition of PREPL in C57B1/6J mouse brain membrane at 16 mg/kg, ip after 4 hrs by competitive activity-based protein profiling-MudPIT method; assay type: functional, organism-based; parameters: dose 16 mg/kg; method in brief: as §2
Mus musculus [6] = assay: Inhibition of 2210412D01 gene in C57B1/6J mouse brain membrane at 16 mg/kg, ip after 4 hrs by competitive activity-based protein profiling-MudPIT method; assay type: functional, organism-based; parameters: dose 16 mg/kg; method in brief: as §1
[7] = biological target: Cannabinoid receptor 1 (Homo sapiens) (UniProt P21554); assay: Displacement of [3H]rimonabant from CB1 in cerebellar membrane after 90 mins by liquid scintillation; assay type: cell membranes; details: Cerebellum
Chain of Cannabinoid receptor 1 (Homo sapiens) (P21554 whole entry): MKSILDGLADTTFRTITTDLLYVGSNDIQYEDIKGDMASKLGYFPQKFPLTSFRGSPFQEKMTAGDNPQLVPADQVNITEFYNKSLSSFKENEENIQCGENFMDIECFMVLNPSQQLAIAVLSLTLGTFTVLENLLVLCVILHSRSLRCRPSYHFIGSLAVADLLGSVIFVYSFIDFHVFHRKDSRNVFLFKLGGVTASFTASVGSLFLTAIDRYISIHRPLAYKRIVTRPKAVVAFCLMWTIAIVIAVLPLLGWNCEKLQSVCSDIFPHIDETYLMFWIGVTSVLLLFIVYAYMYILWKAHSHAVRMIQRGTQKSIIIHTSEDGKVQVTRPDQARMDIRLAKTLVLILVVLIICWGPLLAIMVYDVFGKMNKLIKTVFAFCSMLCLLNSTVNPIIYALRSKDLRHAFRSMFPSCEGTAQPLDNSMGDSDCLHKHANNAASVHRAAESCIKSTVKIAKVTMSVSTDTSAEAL

Mus musculus [8] = assay: Inhibition of AChE in C57B1/6J mouse brain membrane at 16 mg/kg, ip after 4 hrs by competitive activity-based protein profiling-MudPIT method; assay type: functional, organism-based; parameters: dose 16 mg/kg; method in brief: as §1
Mus musculus [9] = assay: Inhibition of FAAH in orally dosed C57B1/6J mouse brain membrane after 4 hrs; assay type: functional, organism-based
Method in brief: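 Oral dosing used male C57Bl/6J mice (6-8 weeks) given inhibitor in PEG300 vehicle at 4 ul g^-1, handled as for i.p. dosing. Brains were taken 4 h later for analysis of brain membrane hydrolase activity.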

Mus musculus [10] = assay: Inhibition of TPP2 in C57B1/6J mouse brain membrane at 16 mg/kg, ip after 4 hrs by competitive activity-based protein profiling-MudPIT method; assay type: functional, organism-based; parameters: dose 16 mg/kg; method in brief: as §2
Mus musculus [11] = assay: Inhibition of MAGL in C57B1/6J mouse brain membrane assessed as inhibition of 2-AG hydrolysis activity at 16 mg/kg, ip upto 24 hrs by competitive activity-based protein profiling method relative to control; assay type: functional; details: route intraperitoneal
Method in brief: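 Male C57Bl/6J mice dosed i.p. in 4:1 v/v PEG300:Tween80, with vehicle controls; killed at set times (0.5-24 h, or 4 h). Brain membrane 2-AG hydrolysis measured by LC-MS substrate assay, and brain 2-AG measured by lipid LC-MS, relative to vehicle.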

O=C(Oc1ccc([N+](=O)[O-])cc1)N1CCC(C(O)(c2ccc3c(c2)OCO3)c2ccc3c(c2)OCO3)CC1
inhibition [1]: inactive | inhibition in vivo at 16 mg/kg (Mus musculus [2]): 70% | inhibition (Mus musculus [3]): inactive | inhibition (Mus musculus [4]): inactive | inhibition (Mus musculus [5]): inactive | inhibition (Mus musculus [6]): inactive | Activity [7]: inactive | inhibition (Mus musculus [8]): inactive | inhibition (Mus musculus [9]): Active | inhibition (Mus musculus [10]): inactive | inhibition in vivo at 16 mg/kg (Mus musculus [11]): > 80%
